Measured values as given in ChEMBL document CHEMBL1151744, “New analgesics synthetically derived from the paracetamol metabolite N-(4-hydroxyphenyl)-(5Z,8Z,11Z,14Z)-icosatetra-5,8,11,14-enamide” (J Med Chem, 2008).
Each block holds one compound with its values, some of them ahead of it. The source made the active and inactive calls. No cut-off for these calls is given here.

What was measured:
[1] = target: T1, Fatty-acid amide hydrolase 1 (Rattus norvegicus) (UniProt P97612); test: Inhibition of FAAH in rat brain membrane assessed as [14C]anandamide hydrolysis at 50 uM by scintillation counting; type: cell membranes
T1 sequence (whole entry): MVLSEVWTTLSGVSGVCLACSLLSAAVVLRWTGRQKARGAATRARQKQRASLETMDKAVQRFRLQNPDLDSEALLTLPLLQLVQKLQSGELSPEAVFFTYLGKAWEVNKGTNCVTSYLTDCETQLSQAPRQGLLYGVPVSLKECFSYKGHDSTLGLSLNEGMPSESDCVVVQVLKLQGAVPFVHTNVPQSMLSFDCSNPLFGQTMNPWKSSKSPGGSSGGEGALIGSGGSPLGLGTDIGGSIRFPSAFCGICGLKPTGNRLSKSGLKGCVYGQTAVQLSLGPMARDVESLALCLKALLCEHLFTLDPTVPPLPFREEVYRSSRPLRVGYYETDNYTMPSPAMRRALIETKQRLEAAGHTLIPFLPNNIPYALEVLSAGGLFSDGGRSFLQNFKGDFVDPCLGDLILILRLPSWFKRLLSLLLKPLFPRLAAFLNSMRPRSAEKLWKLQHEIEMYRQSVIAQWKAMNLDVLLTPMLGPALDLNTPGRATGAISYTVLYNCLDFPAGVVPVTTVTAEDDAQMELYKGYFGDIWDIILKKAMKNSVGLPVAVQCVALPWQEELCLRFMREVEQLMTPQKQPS
Outline: (§1)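 Enzyme source was a rat brain membrane pellet resuspended in 50 mM Tris-HCl, pH 9.0, 70 µg protein per assay. It was incubated with compound (10 or 50 µM) and [14C]anandamide (10000 cpm) for 30 min at 37 °C. After CHCl3/MeOH (1:1) extraction, [14C]ethanolamine in the aqueous phase was counted by scintillation. Points were run in duplicate.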

[2] = target: T2, Cannabinoid receptor 1 (Homo sapiens, UniProt P21554); test: Displacement of [3H]CP-55940 from human recombinant CB1 receptor expressed in HEK293 cells at 10 uM; type: cell-based
[3] = target: T3, Cannabinoid receptor 2 (Homo sapiens, UniProt P34972); test: Displacement of [3H]CP-55940 from human recombinant CB2 receptor expressed in HEK293 cells at 10 uM; type: cell-based
[4] = target: Prostaglandin G/H synthase 1 (Homo sapiens, UniProt P23219); test: Inhibition of cyclooxygenase 1 in human whole blood assessed as thromboxane B2 level; type: tissue-based
Outline: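 Fresh whole blood came from a healthy volunteer free of NSAIDs for 2 weeks. 1 mL aliquots received test agent in DMSO and were left to clot for 1 h at 37 °C. Serum TXB2 was measured by GC-MS/MS, in quadruplicate.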

[5] = target: T4, Prostaglandin G/H synthase 1 (Ovis aries) (UniProt P05979); test: Inhibition of ovine cyclooxygenase 1 assessed as prostaglandin F2alpha level at 1 uM by enzyme immunoassay relative to control
T4 sequence (whole entry): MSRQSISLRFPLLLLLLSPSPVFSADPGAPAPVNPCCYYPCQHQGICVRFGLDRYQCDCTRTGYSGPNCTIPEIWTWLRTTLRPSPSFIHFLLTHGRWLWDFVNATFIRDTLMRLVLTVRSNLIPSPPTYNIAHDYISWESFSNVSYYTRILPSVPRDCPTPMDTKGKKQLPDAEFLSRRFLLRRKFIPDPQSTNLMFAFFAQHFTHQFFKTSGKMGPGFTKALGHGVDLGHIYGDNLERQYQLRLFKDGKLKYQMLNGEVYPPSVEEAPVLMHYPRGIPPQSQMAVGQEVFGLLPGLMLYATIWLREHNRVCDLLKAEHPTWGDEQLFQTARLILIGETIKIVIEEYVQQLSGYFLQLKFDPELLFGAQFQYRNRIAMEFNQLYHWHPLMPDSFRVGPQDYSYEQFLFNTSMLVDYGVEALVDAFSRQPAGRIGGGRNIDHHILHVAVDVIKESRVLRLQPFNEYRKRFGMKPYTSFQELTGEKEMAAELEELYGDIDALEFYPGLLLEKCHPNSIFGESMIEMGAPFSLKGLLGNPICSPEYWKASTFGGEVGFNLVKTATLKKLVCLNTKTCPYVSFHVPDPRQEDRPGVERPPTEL
Outline: (§2)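 Isolated ovine COX-1 or human recombinant COX-2 was incubated with compound at 1 or 10 µM for 10 min at 37 °C. Buffer was 0.1 M Tris-HCl pH 8.0 with 5 mM EDTA and 2 mM phenol. PGH2 formed was reduced to PGF2α with stannous chloride for quantification. Ketoprofen (10 µM) served as reference; values are means of four experiments.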

[6] = target: T4, Prostaglandin G/H synthase 1 (Ovis aries); test: Inhibition of ovine cyclooxygenase 1 assessed as prostaglandin F2alpha level at 10 uM by enzyme immunoassay relative to control; outline: as §2
[7] = target: T5, Prostaglandin G/H synthase 2 (Homo sapiens) (UniProt P35354); test: Inhibition of human recombinant cyclooxygenase 2 assessed as prostaglandin F2alpha level at 1 uM by enzyme immunoassay relative to control; outline: as §2
T5 sequence (whole entry): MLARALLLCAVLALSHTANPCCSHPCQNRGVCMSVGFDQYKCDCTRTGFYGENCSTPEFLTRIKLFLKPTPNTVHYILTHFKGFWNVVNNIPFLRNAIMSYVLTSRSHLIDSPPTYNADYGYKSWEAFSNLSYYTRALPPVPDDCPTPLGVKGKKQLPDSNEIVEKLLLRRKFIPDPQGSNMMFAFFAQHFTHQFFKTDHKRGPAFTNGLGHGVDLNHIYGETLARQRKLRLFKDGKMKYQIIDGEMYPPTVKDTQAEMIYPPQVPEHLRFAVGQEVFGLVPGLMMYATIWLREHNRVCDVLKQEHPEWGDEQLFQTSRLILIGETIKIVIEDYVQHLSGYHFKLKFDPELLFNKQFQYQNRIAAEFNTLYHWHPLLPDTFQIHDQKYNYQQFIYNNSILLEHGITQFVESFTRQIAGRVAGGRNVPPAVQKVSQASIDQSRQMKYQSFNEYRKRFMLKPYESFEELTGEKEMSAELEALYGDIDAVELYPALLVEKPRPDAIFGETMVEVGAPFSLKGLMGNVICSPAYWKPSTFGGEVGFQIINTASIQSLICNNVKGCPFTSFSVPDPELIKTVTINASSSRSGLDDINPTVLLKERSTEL

[8] = organism: Mus musculus; test: Toxicity in C57BL/6 mouse assessed as loss of locomotor behavior; type: organism-based; details: in vivo
[9] = system: Mus musculus; test: Antinociceptive activity against formalin-induced nociceptive behavior in C57BL/6 mouse assessed as mean licking time at 5 mg/kg, ip administered 15 mins prior to formalin challenge measured upto 10 mins relative to control; type: functional; details: route intraperitoneal
Outline: (§3)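 C57BL/6 mice (n = 6-8 per group) were habituated 15-20 min in an observation chamber with mirrors, then given the compound ip at 6 µL/g in PBS/DMSO. Formalin (5%, 20 µL) went into the dorsal left hind paw 15 min later. Licking of the injected paw was summed over 0-10 min (phase 1) and 15-45 min (phase 2) and expressed as % of the vehicle control. Groups were compared by t test.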

[10] = system: Mus musculus; test: Antinociceptive activity against formalin-induced nociceptive behavior in C57BL/6 mouse assessed as mean licking time at 10 mg/kg, ip administered 15 mins prior to formalin challenge measured upto 10 mins relative to control; type: functional; details: route intraperitoneal; outline: as §3
[11] = system: Mus musculus; test: Antinociceptive activity against formalin-induced nociceptive behavior in C57BL/6 mouse assessed as mean licking time at 50 mg/kg, ip administered 15 mins prior to formalin challenge measured upto 10 mins relative to control; type: functional; details: route intraperitoneal; outline: as §3
[12] = system: Mus musculus; test: Antinociceptive activity against formalin-induced nociceptive behavior in C57BL/6 mouse assessed as mean licking time at 5 mg/kg, ip administered 15 mins prior to formalin challenge measured after 15 to 45 mins relative to control; type: functional; details: route intraperitoneal; outline: as §3
[13] = system: Mus musculus; test: Antinociceptive activity against formalin-induced nociceptive behavior in C57BL/6 mouse assessed as mean licking time at 10 mg/kg, ip administered 15 mins prior to formalin challenge measured after 15 to 45 mins relative to control; type: functional; details: route intraperitoneal; outline: as §3
[14] = system: Mus musculus; test: Antinociceptive activity against formalin-induced nociceptive behavior in C57BL/6 mouse assessed as mean licking time at 50 mg/kg, ip administered 15 mins prior to formalin challenge measured after 15 to 45 mins relative to control; type: functional; details: route intraperitoneal; outline: as §3
[15] = target: T5, Prostaglandin G/H synthase 2 (Homo sapiens); test: Inhibition of human recombinant cyclooxygenase 2 assessed as prostaglandin F2alpha level at 10 uM by enzyme immunoassay relative to control; outline: as §2
[16] = target: T6, Prostaglandin G/H synthase 2 (Homo sapiens, UniProt P35354); test: Inhibition of cyclooxygenase 2 in human whole blood assessed as prostaglandin E2 level
T6 sequence (P35354 whole entry): T5 sequence (whole entry)

[17] = system: Mus musculus; test: Toxicity in C57BL/6 mouse assessed as loss of locomotor behavior at 325 mg/kg; type: organism-based; parameters: dose 325 mg/kg; details: in vivo
[18] = target: T2, Cannabinoid receptor 1; test: Displacement of [3H]CP-55940 from human recombinant CB1 receptor expressed in HEK293 cells; type: cell-based
Outline: (§4)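 Membranes were from HEK-293 cells overexpressing human CB1 or CB2, with [3H]CP-55,940 as radioligand (Kd 0.18 nM CB1, 0.31 nM CB2). Test compound (1 nM-10 µM) was incubated 90 min at 30 °C. Displaced radioligand was counted by scintillation. Ki came from IC50 via Cheng-Prusoff, with triplicate points; single-concentration screens were run in duplicate.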

[19] = target: T3, Cannabinoid receptor 2; test: Displacement of [3H]CP-55940 from human recombinant CB2 receptor expressed in HEK293 cells; type: cell-based; outline: as §4
[20] = target: T1, Fatty-acid amide hydrolase 1 (Rattus norvegicus); test: Inhibition of FAAH in rat brain membrane assessed as [14C]anandamide hydrolysis at 10 uM by scintillation counting; type: cell membranes; outline: as §1

T2 sequence (P21554 whole entry): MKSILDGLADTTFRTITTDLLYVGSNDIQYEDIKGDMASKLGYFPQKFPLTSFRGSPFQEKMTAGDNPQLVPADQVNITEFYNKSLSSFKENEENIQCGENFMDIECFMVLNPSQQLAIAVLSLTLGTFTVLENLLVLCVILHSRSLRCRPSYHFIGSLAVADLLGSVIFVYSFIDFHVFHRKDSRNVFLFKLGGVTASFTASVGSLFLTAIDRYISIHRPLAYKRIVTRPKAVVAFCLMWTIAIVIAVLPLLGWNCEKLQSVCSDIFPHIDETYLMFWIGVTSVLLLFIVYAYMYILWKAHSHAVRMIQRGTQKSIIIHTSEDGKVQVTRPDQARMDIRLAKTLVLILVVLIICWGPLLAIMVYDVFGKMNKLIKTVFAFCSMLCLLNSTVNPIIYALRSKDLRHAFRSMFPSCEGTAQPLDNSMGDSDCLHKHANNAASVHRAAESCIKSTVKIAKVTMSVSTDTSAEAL
T3 sequence (P34972 whole entry): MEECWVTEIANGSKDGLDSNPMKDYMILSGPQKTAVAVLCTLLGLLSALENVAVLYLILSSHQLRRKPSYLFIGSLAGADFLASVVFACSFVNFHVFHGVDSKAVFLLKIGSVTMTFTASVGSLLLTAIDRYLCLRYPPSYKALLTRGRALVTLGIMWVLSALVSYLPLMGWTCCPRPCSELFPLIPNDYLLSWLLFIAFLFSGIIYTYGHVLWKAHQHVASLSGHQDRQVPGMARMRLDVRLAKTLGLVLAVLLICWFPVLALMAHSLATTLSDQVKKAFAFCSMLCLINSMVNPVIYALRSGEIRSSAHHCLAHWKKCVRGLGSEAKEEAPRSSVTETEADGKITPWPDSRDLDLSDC
Sequence of Prostaglandin G/H synthase 1 (P23219 whole entry): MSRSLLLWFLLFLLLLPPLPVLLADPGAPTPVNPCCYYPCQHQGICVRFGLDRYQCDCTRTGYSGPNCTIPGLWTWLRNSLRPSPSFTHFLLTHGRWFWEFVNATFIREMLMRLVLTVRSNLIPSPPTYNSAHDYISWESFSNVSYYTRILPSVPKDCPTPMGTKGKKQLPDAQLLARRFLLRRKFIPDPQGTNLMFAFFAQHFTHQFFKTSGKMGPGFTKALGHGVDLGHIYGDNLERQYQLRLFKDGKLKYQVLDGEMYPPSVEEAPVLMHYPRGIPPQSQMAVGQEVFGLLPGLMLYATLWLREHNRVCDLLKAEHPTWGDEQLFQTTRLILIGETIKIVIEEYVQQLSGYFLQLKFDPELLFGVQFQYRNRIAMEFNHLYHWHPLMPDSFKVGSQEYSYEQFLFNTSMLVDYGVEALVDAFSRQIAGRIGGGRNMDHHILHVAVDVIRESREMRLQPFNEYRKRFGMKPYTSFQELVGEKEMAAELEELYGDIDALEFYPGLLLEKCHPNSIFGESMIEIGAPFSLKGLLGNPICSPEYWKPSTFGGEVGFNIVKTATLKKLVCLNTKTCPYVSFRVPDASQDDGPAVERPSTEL

Structure (SMILES): CC(=O)Nc1ccc2[nH]ncc2c1
- inhibition [1]: 4%
- Activity [2]: 1%
- Activity [3]: 12%
- Activity [4]: inactive
- inhibition [5]: 97%
- inhibition [6]: 92%
- inhibition [7]: 80%
- Activity [8]: Non-toxic
- Activity [9]: 105%
- Activity [10]: 142%
- Activity [11]: 29%
- Activity [12]: 94%
- Activity [13]: 73%
- Activity [14]: 38%
- inhibition [15]: 70%
- IC50 [16]: 107 µM

- inhibition [1]: 8%
- Activity [2]: 16%
- Activity [3]: 22%
- IC50 [4]: 234 µM
- IC50 [16]: 138 µM
Structure (SMILES): COc1cc(NC(C)=O)ccc1O
- Activity [17]: Toxic

- inhibition [6]: 16%
- inhibition [15]: 41%
Structure (SMILES): CC(C(=O)O)c1cccc(C(=O)c2ccccc2)c1 (stereo not drawn)

Structure (SMILES): CCCCC/C=C\C/C=C\C/C=C\C/C=C\CCCC(=O)NCc1ccc(O)cc1
- Ki [18]: 200 nM
- Ki [19]: 100 nM
- inhibition [1]: 88%
- inhibition [20]: 56%
